Assay results published in ChEMBL document CHEMBL5154895, “Mechanistic Studies and In Vivo Efficacy of an Oxadiazole-Containing Antibiotic” (J Med Chem, 2022).
In brackets after ≈: the same amount, converted by molar mass. Activity calls are given as the source filed them. The rule behind the calls is not given here.

How the values were obtained:
Staphylococcus aureus [1] = assay: Downregulation of peptidase protein expression in Staphylococcus aureus measured after 2 hrs by LC-MS/MS analysis; assay type: functional
Procedure, shortened: (§1)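 S. aureus ATCC 25923 at OD600 0.6 exposed to compound or DMSO control for 2 h at 37°C, normalized to OD600 1.1 and PBS-washed. Cells were pressure-cycling lysed in 100 mM ammonium bicarbonate, and 50 μg protein was acetone-precipitated, reduced and alkylated, then Trypsin/Lys-C digested and C18-desalted. About 1 μg peptides went to LC-MS/MS. Label-free quantitation kept proteins present in all 3 samples, filtered at p <0.05.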

Staphylococcus aureus [2] = assay: Antibacterial activity against methicillin-resistant Staphylococcus aureus NRS119 assessed as inhibition of bacterial growth incubated for 18 to 20 hrs by broth microdilution method; assay type: functional; details: time 18-20 hrs
Procedure, shortened: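 Broth microdilution per CLSI. Inoculum was set to 0.5 McFarland and diluted in CAMHB to about 5×10^5 CFU/mL. Serial dilutions of agent were incubated aerobically at 37 °C for 18–20 h. MIC was read visually as the lowest concentration with complete growth inhibition.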

Staphylococcus aureus [3] = assay: Upregulation of DefA protein expression in Staphylococcus aureus assessed as log2 of fold change in protein level measured after 2 hrs by LC-MS/MS analysis relative to control; assay type: functional; procedure, shortened: as §1
Mus musculus = assay: Acceleration of wound healing in methicillin-resistant Staphylococcus aureus USA300 infected Balb/c mouse model assessed as reduction in TNF-alpha level in skin wounds administered topically twice daily 2 days post infection and measured after 5 days post compound treatment; assay type: functional, organism-based; details: time 5.0 day
Procedure, shortened: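 Mice had two 6-mm dorsal excisional wounds, each infected with 20 μL of 4.2×10^9 CFU/mL MRSA USA300 and covered with Tegaderm. Treatment began 2 days after infection (n=5 per group): 2% compound in petroleum jelly applied topically twice daily for 5 days. Right-wound homogenates in PBS were centrifuged, supernatants pooled per group, and protein normalised by BCA. Cytokines were measured by mouse cytokine array (pg/mL).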

Staphylococcus aureus [4] = assay: Upregulation of siderophore biosynthesis protein SbnF in Staphylococcus aureus measured after 2 hrs by LC-MS/MS analysis; assay type: functional; procedure, shortened: as §1
Staphylococcus aureus [5] = assay: Downregulation of MtaB protein expression in Staphylococcus aureus assessed as log2 of fold change in protein level measured after 2 hrs by LC-MS/MS analysis relative to control; assay type: functional
Procedure, shortened: (§2)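 S. aureus ATCC 25923 at OD600 0.6 was treated with compound or DMSO for 2 h at 37 °C, normalised to OD600 1.1, and washed in PBS. Cells were pressure-lysed in 100 mM ammonium bicarbonate, then acetone-precipitated, reduced with DTT, alkylated with iodoacetamide, and digested with trypsin/Lys-C. Peptides were desalted and run on LC-MS/MS. Label-free quantitation used proteins present in all 3 samples, filtered at p<0.05 against DMSO.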

Staphylococcus aureus [6] = assay: Downregulation of protein EssC expression in Staphylococcus aureus measured after 2 hrs by LC-MS/MS analysis; assay type: functional; procedure, shortened: as §1
Streptococcus pyogenes = assay: Antibacterial activity against Streptococcus pyogenes MGAS 9882 assessed as inhibition of bacterial growth incubated for 18 to 20 hrs by broth microdilution method; assay type: functional; details: time 18-20 hrs
Procedure, shortened: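 Broth microdilution with a 0.5 McFarland inoculum diluted in tryptic soy broth to about 5 × 10^5 CFU/mL. Serial compound dilutions incubated aerobically at 37° C for 18–20 hours. MIC read visually as the lowest concentration with no growth.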

Staphylococcus aureus [7] = assay: Upregulation of ribonuclease HIII expression in Staphylococcus aureus measured after 2 hrs by LC-MS/MS analysis; assay type: functional; procedure, shortened: as §1
[8] = tested on: Staphylococcus epidermidis; assay: Antibacterial activity against Staphylococcus epidermidis NRS 101 assessed as inhibition of bacterial growth incubated for 18 to 20 hrs by broth microdilution method; assay type: functional; details: time 18-20 hrs
Procedure, shortened: (§3)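 Broth microdilution per CLSI. Inoculum at 0.5 McFarland, diluted in cation-adjusted Mueller Hinton broth to about 5 × 10^5 CFU/mL. Serial compound dilutions incubated aerobically at 37° C for 18–20 hours. MIC taken as the lowest concentration completely inhibiting visible growth.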

Staphylococcus aureus [9] = assay: Downregulation of EsxA protein expression in Staphylococcus aureus assessed as log2 of fold change in protein level measured after 2 hrs by LC-MS/MS analysis relative to control; assay type: functional; procedure, shortened: as §2
Staphylococcus aureus [10] = assay: Downregulation of AdhE protein expression in Staphylococcus aureus assessed as log2 of fold change in protein level measured after 2 hrs by LC-MS/MS analysis relative to control; assay type: functional; procedure, shortened: as §2
Streptococcus pneumoniae = assay: Antibacterial activity against […] ATCC 700677 assessed as inhibition of bacterial growth incubated for 18 to 20 hrs by broth microdilution method; assay type: functional; details: time 18-20 hrs
Procedure, shortened: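 Broth microdilution per CLSI. S. pneumoniae was diluted to about 5×10^5 CFU/mL in TSB and incubated with serial dilutions of agent at 37 °C for 18–20 h under 5% CO2. MIC was read visually as the lowest concentration completely inhibiting growth.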

Staphylococcus aureus [11] = assay: Downregulation of multifunctional 2,3-cyclic-nucleotide 2-phosphodiesterase/5-nucleotidase/3-nucleotidase protein expression in Staphylococcus aureus measured after 2 hrs by LC-MS/MS analysis; assay type: functional; procedure, shortened: as §1
[12] = Toxicity in Balb/c mouse infected with methicillin-resistant Staphylococcus aureus USA300 assessed as chronic inflammatory response administered topically twice daily 2 days post infection and measured after 5 days post compound treatment by H and E staining based histopathological analysis; details: in vivo, topical_or_ocular, 120 h, time 5 day
Procedure, shortened: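 MRSA USA300-infected punch wounds in mice, n=5. Topical 2% agent or petroleum jelly vehicle twice daily from day 2 for 5 days. The left wound was formalin-fixed, cut into 4-μm sections and H&E-stained. Whole slides were scanned and assessed by a board-certified veterinary pathologist for necrosis, inflammation, haemorrhage and related features.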

Staphylococcus aureus [13] = assay: Downregulation of membrane protein expression in Staphylococcus aureus measured after 2 hrs by LC-MS/MS analysis; assay type: functional; procedure, shortened: as §1
Staphylococcus aureus [14] = assay: Downregulation of nitrite reductase (NAD(P)H) small subunit protein expression in Staphylococcus aureus measured after 2 hrs by LC-MS/MS analysis; assay type: functional; procedure, shortened: as §1
Staphylococcus aureus [15] = assay: Upregulation of IsdI protein expression in Staphylococcus aureus assessed as log2 of fold change in protein level measured after 2 hrs by LC-MS/MS analysis relative to control; assay type: functional; procedure, shortened: as §1
Staphylococcus aureus [16] = assay: Downregulation of DNA-binding response regulator protein expression in Staphylococcus aureus measured after 2 hrs by LC-MS/MS analysis; assay type: functional; procedure, shortened: as §2
Staphylococcus aureus [17] = assay: Upregulation of 23S rRNA (pseudouridine(1915)-N(3))-methyltransferase RImH expression in Staphylococcus aureus measured after 2 hrs by LC-MS/MS analysis; assay type: functional; procedure, shortened: as §1
Staphylococcus aureus [18] = assay: Downregulation of Nuc protein expression in Staphylococcus aureus assessed as log2 of fold change in protein level measured after 2 hrs by LC-MS/MS analysis relative to control; assay type: functional; procedure, shortened: as §2
HaCaT = assay: Cytotoxicity against human HaCaT cells assessed as reduction in cell viability measured upto 64 ug/ml incubated for 2 hrs by MTS assay; assay type: toxicity, cell-based; details: dose < 64 µg/ml
Procedure, shortened: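 Human keratinocytes exposed to compound at 16, 32, 64 and 128 μg/mL in sextuplicate for 2 hours at 37 °C with 5% CO2. DMSO served as the baseline control. MTS reagent added, then 3 h further incubation, and absorbance read at OD490.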

Staphylococcus aureus [19] = assay: Antibacterial activity against Staphylococcus aureus ATCC 25923 assessed as inhibition of bacterial growth incubated for 18 to 20 hrs by broth microdilution method; assay type: functional; details: time 18-20 hrs; procedure, shortened: as §3

With `CC1CC(C)CN(S(=O)(=O)c2ccc(C(=O)Nc3nnc(-c4ccc(C(F)(F)F)cc4)o3)cc2)C1` (stereo not drawn) the Activity (Staphylococcus aureus [1]) was “Active”, the MIC (Staphylococcus aureus [2]) was 0.25 µg/mL (≈ 0.492 µM) and the log2FC (Staphylococcus aureus [3]) was 2. For the same compound, the Activity (Mus musculus) was “Active”, the Activity (Staphylococcus aureus [4]) was “Active” and the log2FC (Staphylococcus aureus [5]) was -2. The Activity (Staphylococcus aureus [6]) was “Active”, the MIC (Streptococcus pyogenes) was 0.06 µg/mL (≈ 0.118 µM) and the Activity (Staphylococcus aureus [7]) was “Active”. The MIC [8] was 0.25 µg/mL (≈ 0.492 µM), the log2FC (Staphylococcus aureus [9]) was -2 and the log2FC (Staphylococcus aureus [10]) was -2.5. The MIC (Streptococcus pneumoniae) was 0.06 µg/mL (≈ 0.118 µM), the Activity (Staphylococcus aureus [11]) was “Active” and the Activity [12] was “Toxic”. The Activity (Staphylococcus aureus [13]) was “Active”, the Activity (Staphylococcus aureus [14]) was “Active” and the log2FC (Staphylococcus aureus [15]) was 3.2. The Activity (Staphylococcus aureus [16]) was “Active”, the Activity (Staphylococcus aureus [17]) was “Active” and the log2FC (Staphylococcus aureus [18]) was -5.1. The Activity (HaCaT) was “Non-Toxic” and the MIC (Staphylococcus aureus [19]) was 0.25 µg/mL (≈ 0.492 µM).
